Source: ChEMBL document CHEMBL1156780, “6-(Het)aryl-7-deazapurine ribonucleosides as novel potent cytostatic agents” (J Med Chem, 2010)

Tests used:
[1] = Cytostatic activity against human Hs578 cells after 5 days by SRB assay; format: functional; conditions: Hs578, 120 h
Method in brief: (§1)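 Cells seeded in RPMI (colon, breast, lung lines), MEM (Du145) or F12K (PC3) with 10% FBS, 37 °C overnight. Day-zero plates fixed with cold 10% TCA. Compounds added as 5-fold serial dilutions for 5 days. Fixed, stained with 0.057% SRB in 1% acetic acid, dye solubilized in 10 mM Tris pH 10.5, A500 read. Growth % corrected for day-0 OD; GIC₅₀ from sigmoidal fit.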

[2] = tested on: HL-60; assay: Cytotoxicity against human HL60 cells after 3 days by XTT assay; format: functional, cell-based; conditions: HL-60, 72 h
Method in brief: (§2)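 Cell viability of CCRF-CEM, HL60 and HeLa cells measured by XTT assay after 72 h incubation with compounds. IC₅₀ taken as mean of 2–4 independent experiments.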

[3] = tested on: CCRF-CEM; assay: Cytotoxicity against human CCRF-CEM cells after 3 days by XTT assay; format: functional, cell-based; conditions: 72 h; method in brief: as §2
[4] = Cytotoxicity against human HeLaS3 cells after 3 days by XTT assay; format: functional, cell-based; conditions: HeLa S3, 72 h
[5] = tested on: NCI-H23; assay: Cytotoxicity against human NCI-H23 cells after 5 days by SRB assay; format: functional; conditions: NCI-H23, 120 h; method in brief: as §1
[6] = tested on: PC-3; assay: Cytotoxicity against human PC3 cells after 5 days by SRB assay; format: functional; conditions: PC-3, 120 h; method in brief: as §1
[7] = tested on: HCT-15; assay: Cytotoxicity against human HCT15 cells after 5 days by SRB assay; format: functional; conditions: HCT-15, 120 h; method in brief: as §1
[8] = tested on: BT-549; assay: Cytotoxicity against human BT549 cells after 5 days by SRB assay; format: functional; conditions: BT-549, 120 h; method in brief: as §1
[9] = tested on: CCRF-CEM; assay: Cell cycle arrest in human CCRF-CEM assessed as accumulation at subG1 phase at 1 x GIC50 after 24 hrs by flow cytometry; format: functional
Method in brief: (§3)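 Subconfluent CCRF-CEM (5 × 10⁵ cells/mL, RPMI 1640 + 10% FCS, 37 °C CO₂) exposed 24 h at 1× or 5× GIC₅₀, vehicle controls alongside. Cells fixed overnight in 70% ethanol at -20 °C, hypotonic citrate wash, RNase 50 μg/mL, propidium iodide stain, 488 nm flow cytometry. Sub-G1 = particles with PI content below G0/G1 cells. Reported as % of total cells.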

[10] = tested on: CCRF-CEM; assay: Cell cycle arrest in human CCRF-CEM assessed as accumulation at subG1 phase at 5 x GIC50 after 24 hrs by flow cytometry; format: functional; method in brief: as §3
[11] = tested on: CCRF-CEM; assay: Cell cycle arrest in human CCRF-CEM assessed as accumulation at G1 phase at 1 x GIC50 after 24 hrs by flow cytometry; format: functional; method in brief: as §3
[12] = tested on: CCRF-CEM; assay: Cell cycle arrest in human CCRF-CEM assessed as accumulation at G1 phase at 5 x GIC50 after 24 hrs by flow cytometry; format: functional; method in brief: as §3
[13] = tested on: CCRF-CEM; assay: Cell cycle arrest in human CCRF-CEM assessed as accumulation at S phase at 1 x GIC50 after 24 hrs by flow cytometry; format: functional; method in brief: as §3
[14] = tested on: CCRF-CEM; assay: Cell cycle arrest in human CCRF-CEM assessed as accumulation at S phase at 5 x GIC50 after 24 hrs by flow cytometry; format: functional; method in brief: as §3
[15] = tested on: CCRF-CEM; assay: Cell cycle arrest in human CCRF-CEM assessed as accumulation at G2/M phase at 1 x GIC50 after 24 hrs by flow cytometry; format: functional; method in brief: as §3
[16] = tested on: CCRF-CEM; assay: Cell cycle arrest in human CCRF-CEM assessed as accumulation at G2/M phase at 5 x GIC50 after 24 hrs by flow cytometry; format: functional; method in brief: as §3
[17] = tested on: CCRF-CEM; assay: Antimitotic activity in human CCRF-CEM cells assessed as decrease in mitotic histone H3 at 1 x GIC50; format: functional; set-up: scale not given: the % may be the effect or the level left
Method in brief: (§4)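 CCRF-CEM cells seeded subconfluent at 5 × 10⁵ cells/mL in RPMI 1640 with 10% FCS, 10 mM glutamine, penicillin/streptomycin, 37 °C humidified CO₂. Exposed 24 h at 1× or 5× GIC₅₀; vehicle controls harvested at 24 h. Ethanol-fixed cells labelled with anti-phospho-histone H3 Ser10 and mitotic cells counted by flow cytometry as % of total population.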

[18] = tested on: CCRF-CEM; assay: Antimitotic activity in human CCRF-CEM cells assessed as decrease in mitotic histone H3 at 5 x GIC50; format: functional; set-up: scale not given: the % may be the effect or the level left; method in brief: as §4
[19] = tested on: CCRF-CEM; assay: Inhibition of RNA synthesis in human CCRF-CEM assessed as assessed as BrdU incorporation at 1 x GIC50 after 24 by flow cytometry; format: functional; set-up: scale not given: the % may be the effect or the level left
Method in brief: (§5)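 CCRF-CEM culture as for cell cycle (24 h, 1× or 5× GIC₅₀). Cells pulsed 30 min with 1 mM bromouridine before harvest. Fixed in 1% paraformaldehyde/0.05% NP-40. Stained with anti-BrdU antibody cross-reacting with BrU, then FITC secondary, PI and RNase A. BrU+ cells quantified by 488 nm flow cytometry.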

[20] = tested on: CCRF-CEM; assay: Inhibition of RNA synthesis in human CCRF-CEM assessed as assessed as BrdU incorporation at 5 x GIC50 after 24 by flow cytometry; format: functional; set-up: scale not given: the % may be the effect or the level left; method in brief: as §5
[21] = tested on: CCRF-CEM; assay: Inhibition of DNA synthesis in human CCRF-CEM assessed as assessed as BrdU incorporation at 1 x GIC50 after 24 by flow cytometry; format: functional; set-up: scale not given: the % may be the effect or the level left
Method in brief: (§6)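 Culture as for cell cycle work (CCRF-CEM, 24 h, 1× or 5× GIC₅₀). Pulse with 10 μM BrdU for 30 min before harvest. Fixed in 70% ethanol, DNA denatured in 2 M HCl, neutralized with 0.1 M borax. Stained with anti-BrdU and FITC secondary, plus PI 0.1 mg/mL and RNase A. BrdU+ cells counted by flow cytometry.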

[22] = tested on: CCRF-CEM; assay: Inhibition of DNA synthesis in human CCRF-CEM assessed as assessed as BrdU incorporation at 5 x GIC50 after 24 by flow cytometry; format: functional; set-up: scale not given: the % may be the effect or the level left; method in brief: as §6
[23] = tested on: A549; assay: Cytostatic activity against human A549 cells after 5 days by SRB assay; format: functional; conditions: A549, 120 h; method in brief: as §1
[24] = tested on: DU-145; assay: Cytostatic activity against human DU145 cells after 5 days by SRB assay; format: functional; conditions: DU-145, 120 h; method in brief: as §1
[25] = tested on: HCT-116; assay: Cytostatic activity against human HCT116 cells after 5 days by SRB assay; format: functional; conditions: HCT-116, 120 h; method in brief: as §1
[26] = tested on: DU-145; assay: Cellular uptake ion human DU145 cells measured per million cells after 6 hrs; format: functional
Method in brief: (§7)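 Du145 cells incubated with 10 μM compound for 6 or 24 h, PBS-washed, trypsinized, pelleted, spun through Nyosil M25 oil. Extracts analysed by LC/MS/MS for parent nucleoside, monophosphate and triphosphate. Standards and QC samples prepared in untreated-cell extracts. Expressed as pmol per million cells.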

[27] = tested on: DU-145; assay: Cellular uptake ion human DU145 cells assessed as monophosphate level measured per million cells after 6 hrs; format: functional; method in brief: as §7
[28] = tested on: DU-145; assay: Cellular uptake ion human DU145 cells measured per million cells after 24 hrs; format: functional; method in brief: as §7
[29] = tested on: DU-145; assay: Cellular uptake ion human DU145 cells assessed as monophosphate level measured per million cells after 24 hrs; format: functional; method in brief: as §7
[30] = tested on: DU-145; assay: Cellular uptake ion human DU145 cells assessed as triphosphate level measured per million cells after 6 hrs
[31] = tested on: DU-145; assay: Cellular uptake ion human DU145 cells assessed as triphosphate level measured per million cells after 24 hrs
[32] = tested on: CCRF-CEM; assay: Inhibition of RNA synthesis in human CCRF-CEM assessed as assessed as BrdU incorporation after 24 by flow cytometry; format: functional
[33] = tested on: CCRF-CEM; assay: Inhibition of DNA synthesis in human CCRF-CEM assessed as assessed as BrdU incorporation after 24 by flow cytometry; format: functional

Structure (SMILES)	GI50 [1] [nM]	IC50 [2] [nM]	IC50 [3] [nM]	IC50 [4] [nM]	GI50 [5] [nM]	GI50 [6] [nM]	Activity [9] [%]	Activity [10] [%]	Activity [11] [%]	Activity [12] [%]	Activity [13] [%]	Activity [14] [%]	Activity [15] [%]	Activity [16] [%]	Activity [17] [%]	Activity [18] [%]	Activity [19] [%]	Activity [20] [%]	Activity [21] [%]	Activity [22] [%]	also measured
OC[C@H]1O[C@@H](n2cc(F)c3c(-c4cccs4)ncnc32)[C@H](O)[C@@H]1O	130	4300	270	4300	1500	90	17.1	43.4	43.9	40.4	46.7	50.5	9.3	9.1	0.85	0.47	28.4	5.7	56.2	47	GI50 [7]: 18 nM; GI50 [8]: 81 nM; GI50 [23]: 61 nM; GI50 [24]: 9 nM; GI50 [25]: 9 nM
OC[C@H]1O[C@@H](n2ccc3c(-c4ccoc4)ncnc32)[C@H](O)[C@@H]1O	260	1500	1900	4600	280	96	39.8	61.2	55.6	54.4	37.3	39.7	7.1	5.9	0.84	0.39	14	7.2	44.6	28.9	GI50 [7]: 86 nM; GI50 [8]: 35 nM; GI50 [23]: 73 nM; GI50 [24]: 36 nM; GI50 [25]: 92 nM
OC[C@H]1O[C@@H](n2cc(Cl)c3c(-c4ccco4)ncnc32)[C@H](O)[C@@H]1O	> 10000	21600	3800	> 40000																	Activity [26]: 20.1 pmol; Activity [27]: 164 pmol; Activity [28]: 45 pmol; Activity [29]: 332 pmol; GI50 [23]: > 10000 nM; GI50 [24]: > 10000 nM; GI50 [25]: > 10000 nM; triphosphate (NTP) level [30]: 19.2 pmol; triphosphate (NTP) level [31]: 21.2 pmol
OC[C@H]1O[C@@H](n2ccc3c(-c4cccs4)ncnc32)[C@H](O)[C@@H]1O	100	1200	290	8800	430	33	13.7	55	45.5	47	42.2	47	12.2	6	0.87	0.44	28.5	3.5	55.5	38.3	GI50 [7]: 78 nM; GI50 [8]: 23 nM; GI50 [23]: 45 nM; GI50 [24]: 9 nM; GI50 [25]: 49 nM
Nc1nc(Cl)nc2c1ncn2[C@H]1C[C@H](O)[C@@H](CO)O1 [CLADRIBINE]							48	61.5	73.2	61.6	24.9	30.8	1.9	7.6	0.85	0.44	46.2	41.3	32.1	13	inhibition (INH) [32]: 44.77%; inhibition (INH) [33]: 9.54%
Nc1ccn([C@@H]2O[C@H](CO)[C@@H](O)C2(F)F)c(=O)n1 [GEMCITABINE]					2	6	24.1	54	27.1	67.1	72.3	30.5	0.6	2.3	0.78	0.53	54.7	44.8	56.7	9.5	GI50 [7]: 3 nM; GI50 [8]: 4 nM
